ChEMBL document CHEMBL1124800, “9,11-epoxy-9-homoprosta-5-enoic acid analogues as thromboxane A2 receptor antagonists” (J Med Chem, 1990)

Experiments:
Homo sapiens [1] = species: Homo sapiens; assay: In vitro inhibition of aggregation of human platelet rich plasma induced by adenosine diphosphate; type: functional; settings: read-out: I50
Rattus norvegicus [2] = species: Rattus norvegicus; assay: Maximal contraction of rat stomach induced by serotonin; type: functional
In short: (§1)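 Rat stomach strip; test compound concentration giving 50% of the maximal contraction produced by 3.0 × 10⁻⁷ M serotonin (A50). Where reported as a percentage, value is the maximum contraction seen at the stated test concentration. n = 8.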

Homo sapiens [3] = species: Homo sapiens; assay: In vitro inhibition of aggregation of human platelet rich plasma induced by arachidonic acid; type: functional; settings: read-out: I50
Rattus norvegicus [4] = species: Rattus norvegicus; assay: Maximal contraction of rat stomach induced by serotonin at 30 uM concentration; type: functional; in short: as §1
Rattus norvegicus [5] = species: Rattus norvegicus; assay: Concentration required to elicit 50% of the maximal contraction of rat stomach induced by serotonin; type: functional; in short: as §1
[6] = molecular target: Thromboxane A2 receptor (Cavia porcellus); assay: Antagonistic activity against Thromboxane A2 receptor in guinea pig trachea in the presence of 11,9-epoxymethano-PGH2; settings: read-out: pA2 (converted)
Rattus norvegicus [7] = species: Rattus norvegicus; assay: Competitive antagonism of 11,9-epoxymethano-PGH2-induced contraction in rat aorta; type: functional
Thromboxane A2 receptor = molecular target: T1, Thromboxane A2 receptor (Rattus norvegicus, UniProt P34978); assay: Antagonistic activity against Thromboxane A2 receptor in rat aorta in the presence of 11,9-epoxymethano-PGH2; type: functional, tissue-based
T1 sequence (P34978 whole entry): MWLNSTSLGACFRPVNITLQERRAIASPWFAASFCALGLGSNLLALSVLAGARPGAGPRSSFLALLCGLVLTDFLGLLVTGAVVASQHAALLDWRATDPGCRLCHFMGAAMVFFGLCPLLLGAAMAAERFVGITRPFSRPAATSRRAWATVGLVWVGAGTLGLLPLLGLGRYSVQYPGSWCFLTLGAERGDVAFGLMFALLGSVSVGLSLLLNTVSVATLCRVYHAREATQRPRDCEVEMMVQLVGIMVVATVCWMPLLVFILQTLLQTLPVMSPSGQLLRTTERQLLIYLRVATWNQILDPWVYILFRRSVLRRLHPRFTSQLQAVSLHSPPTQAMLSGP

Cavia porcellus = species: Cavia porcellus; assay: Competitive antagonism of 11,9-epoxymethano-PGH2-induced contraction in guinea pig trachea; type: functional
[8] = molecular target: Thromboxane A2 receptor (Cavia porcellus); assay: Antagonistic activity against Thromboxane A2 receptor in guinea pig trachea in the presence of 9,11-azo-PGH2; settings: read-out: I50
Rattus norvegicus [9] = species: Rattus norvegicus; assay: Maximal contraction of rat stomach induced by serotonin at 0.1 uM concentration; type: functional

| IC50 (Homo sapiens [1]) [µM] | IC50 (Homo sapiens [3]) [µM] | SMILES | also measured |
| --- | --- | --- | --- |
| > 1000 | 3.1 | C[C@H](c1ccccc1)[C@H](O)/C=C/C1C2CCC(O2)[C@H]1C/C=C\CCCC(=O)O (some centres undefined) | Contraction (Rattus norvegicus [2]): 0% |
| > 100 | 730 | C[C@H](c1ccccc1)[C@H](O)/C=C/C1C2CCC(O2)[C@@H]1C/C=C\CCCC(=O)O (some centres undefined) |  |
|  | 3.2 | C[C@@H](c1ccccc1)[C@H](O)/C=C/[C@@H]1C2CCC(O2)[C@@H]1C/C=C\CCCc1nnn[nH]1 (some centres undefined) |  |
| > 1000 | 0.65 | C[C@@H](c1ccccc1)[C@H](O)/C=C/C1C2CCC(O2)C1C/C=C\CCCC(=O)O (some centres undefined) | Kb [6]: 0.01 µM; Kb (Rattus norvegicus [7]): 0.0135 µM; Kb (Thromboxane A2 receptor): 0.00794 µM; Kb (Cavia porcellus): 0.0121 µM; IC50 [8]: 1.98 µM; Contraction (Rattus norvegicus [2]): 0% |
|  | 25 | C[C@@H](c1ccccc1)[C@H](O)/C=C/[C@@H]1C2CCC(O2)[C@@H]1CC/C=C/CCC(=O)O (some centres undefined) |  |
|  | 25 | CC(CC/C=C\C[C@H]1C2CCC(O2)[C@H]1/C=C/[C@@H](O)[C@@H](C)c1ccccc1)C(=O)O (some centres undefined) |  |
|  | 3.4 | C[C@@H](c1ccccc1)[C@H](O)/C=C/[C@@H]1C2CCC(O2)[C@@H]1C/C=C\COCC(=O)O (some centres undefined) |  |
|  | 12 | CC(C/C=C\C[C@H]1C2CCC(O2)[C@H]1/C=C/[C@@H](O)[C@@H](C)c1ccccc1)CC(=O)O (some centres undefined) |  |
|  | 3.8 | C[C@@H](c1ccccc1)[C@H](O)/C=C/[C@@H]1C2CCC(O2)[C@@H]1C/C=C\C/C=C/C(=O)O (some centres undefined) |  |
|  | 260 | C[C@@H](c1ccccc1)[C@H](O)/C=C/[C@@H]1C2CCC(O2)[C@@H]1C/C=C\CCC(C)(C)C(=O)O (some centres undefined) |  |

Second part, the compound before the results:

| SMILES | IC50 (Homo sapiens [1]) [µM] | IC50 (Homo sapiens [3]) [µM] | also measured |
| --- | --- | --- | --- |
| O=C(O)CCC/C=C\CC1C2CCC(O2)C1/C=C/[C@@H](O)C1CCCCC1 (some centres undefined) | 0.9 | 0.4 | Contraction (Rattus norvegicus [4]): 9% |
| C[C@@H](c1ccc(O)c(I)c1)[C@H](O)/C=C/C1C2CCC(O2)C1C/C=C\CCCC(=O)O (some centres undefined) | > 1000 | 0.93 |  |
| O=C(O)CCC/C=C\CC1C2CCC(O2)C1/C=C/[C@@H](O)COc1ccccc1 (some centres undefined) |  |  | A50 (Rattus norvegicus [5]): 6 µM |
| CCCCC(C)(C)[C@H](O)/C=C/C1C2CCC(O2)C1C/C=C\CCCC(=O)O (some centres undefined) | > 1000 | 1.1 |  |
| O=C(O)CCC/C=C\CC1C2CCC(O2)C1/C=C/[C@@H](O)CCc1ccccc1 (some centres undefined) | > 1000 | 1.2 | A50 (Rattus norvegicus [5]): 3.7 µM |
| C[C@@H](c1ccc(O)cc1)[C@H](O)/C=C/C1C2CCC(O2)C1C/C=C\CCCC(=O)O (some centres undefined) | 950 | 0.24 | Contraction (Rattus norvegicus [9]): 21% |
| CCCCC[C@H](O)/C=C/C1C2CCC(O2)C1C/C=C\CCCC(=O)O (some centres undefined) | 300 | 1.7 | A50 (Rattus norvegicus [5]): 0.4 µM |
| O=C(O)CCC/C=C\C[C@H]1C2CCC(O2)[C@H]1CNNC(=O)Nc1ccccc1 (some centres undefined) |  |  | Kb (Rattus norvegicus [7]): 0.00066 µM; Kb (Cavia porcellus): 0.0013 µM |
